From ChEMBL document CHEMBL5053518, “1,5,6,7-Tetrahydro-4H-indazol-4-ones as human neutrophil elastase (HNE) inhibitors” (Bioorg Med Chem Lett, 2021)
Active and inactive are the calls of the source. The rule behind the calls is not given here.

Assays:
[1] = target: T1, Neutrophil elastase (Homo sapiens) (UniProt P08246); assay: Inhibition of human neutrophil elastase at 50 uM
T1 sequence (whole entry): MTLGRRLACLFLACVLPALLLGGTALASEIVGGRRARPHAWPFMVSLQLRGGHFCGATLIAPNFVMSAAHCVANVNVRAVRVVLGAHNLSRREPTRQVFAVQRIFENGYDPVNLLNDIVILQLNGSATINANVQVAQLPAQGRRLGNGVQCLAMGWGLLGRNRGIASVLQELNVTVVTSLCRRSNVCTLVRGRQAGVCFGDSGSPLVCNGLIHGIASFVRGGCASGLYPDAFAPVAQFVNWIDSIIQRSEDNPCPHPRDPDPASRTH
Outline: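 Human neutrophil elastase inhibition was tested up to a highest concentration of 50 μM. Active compounds were given as Ki values, reported as mean ± SD of three independent experiments.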

[2] = Stability in aqueous buffer assessed as half life; type: physicochemical; settings: for half-life: aqueous buffer; for t1/2: buffer

Row | inhibition [1] | SMILES | also measured
1 | inactive | O=C1CCCc2nn(Cc3ccccc3)cc21 | 
2 |  | O=C(C1CC1)n1cc2c(n1)CCC(Br)(Br)C2=O | half-life [2]: 3.91 h
3 | inactive | O=C1CCCc2nn(Cc3cccc(C(F)(F)F)c3)cc21 | 
4 |  | O=C(C1CC1)n1ncc2c1CCC(Br)(Br)C2=O | t1/2 [2]: 0.952 h
5 | inactive | O=C(C1CC1)N(C(=O)C1CC1)C1CCCc2c1cnn2-c1ccccc1 (stereo not given) | 
6 | inactive | CC(C)(C)OC(=O)N1CCN(C(=O)Cn2cc3c(n2)CCCC3=O)CC1 | 
7 |  | Cc1cccc(C(=O)n2ncc3c2CCCC3=O)c1 | t1/2 [2]: 1.64 h
8 |  | O=C1c2cnn(C(=O)C3CC3)c2CCC1Br (stereo not given) | half-life [2]: 0.645 h
9 | inactive | O=C1CCCc2c1cnn2Cc1cccc(C(F)(F)F)c1 | 
10 | inactive | O=C1c2cnn(CC(=O)N3CCN(c4ccccc4)CC3)c2CCC1Br (stereo not given) | 
11 | inactive | O=C1c2cn(CC(=O)N3CCN(c4ccccc4)CC3)nc2CCC1Br (stereo not given) | 
12 |  | O=C1c2cn(C(=O)C3CC3)nc2CCC1Br (stereo not given) | t1/2 [2]: 1.9123 h
13 | inactive | O=C1CCCc2c1cnn2-c1cccc(C(F)(F)F)c1 | 
14 | inactive | O=C1CCCc2c1cnn2Cc1ccccc1 | 
15 | inactive | O=C1CCCc2nn(CC(=O)N3CCNCC3)cc21 | 
16 | inactive | O=C1CCCc2nn(-c3cccc(C(F)(F)F)c3)cc21 | 
17 | inactive | CC(C)(C)OC(=O)n1cc2c(n1)CCC(Br)C2=O (stereo not given) | 
18 | inactive | CC(C)(C)OC(=O)N1CCN(C(=O)Cn2ncc3c2CCCC3=O)CC1 | 
19 | inactive | Cc1cccc(C(=O)NC2CCCc3c2cnn3-c2ccccc2)c1 (stereo not given) | 
20 | inactive | O=C(NC1CCCc2c1cnn2-c1ccccc1)C1CC1 (stereo not given) | 
